# Tests used:
# Format in all cases: functional, cell-based
# MCF7 = experiment: Cytotoxicity against human MCF7 cells after 72 hrs by MTT assay; conditions: MCF7, 72 h
# Method in brief: (§1)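 Lines kept in RPMI-1640 with 10% FBS. Cells were seeded at 2×10³ per well and allowed to attach for 24 h at 37 °C. Medium was then replaced with medium holding serial dilutions from 100 mM DMSO stocks, with 0.1% DMSO as negative control, for 72 h at 37 °C. […] IC50 was fitted from the concentration series as the mean ± SD of three independent experiments run in duplicate.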
# MDA-MB-231 = experiment: Cytotoxicity against human MDA-MB-231 cells after 72 hrs by MTT assay; conditions: MDA-MB-231, 72 h; method in brief: as §1
# BT-549 = experiment: Cytotoxicity against human BT549 cells after 72 hrs by MTT assay; conditions: BT-549, 72 h; method in brief: as §1
# T47D = experiment: Cytotoxicity against human T47D cells after 72 hrs by MTT assay; method in brief: as §1
# MDA-MB-468 = experiment: Cytotoxicity against human MDA-MB-468 cells after 72 hrs by MTT assay; conditions: MDA-MB-468, 72 h; method in brief: as §1
# Hs-578T = experiment: Cytotoxicity against human Hs578T cells after 72 hrs by MTT assay; method in brief: as §1
Structure (SMILES),IC50 (MCF7) [µM],IC50 (MDA-MB-231) [µM],IC50 (BT-549) [µM],IC50 (T47D) [µM],IC50 (MDA-MB-468) [µM],IC50 (Hs-578T) [µM]
COc1cc(C(=O)Nc2c(C(=O)c3ccc(F)c(F)c3)[nH]c3cc(Cl)ccc23)cc(OC)c1OC,10.1,> 100,51.2,> 100,> 100,64.6
COc1cc(C(=O)Nc2c(C(=O)c3ccc(C)cc3)[nH]c3ccccc23)cc(OC)c1OC,50,12.6,17.1,20.1,14.5,50.5
COc1cc(C(=O)Nc2c(C(=O)c3ccc(F)cc3)[nH]c3ccccc23)cc(OC)c1OC,77.9,50.8,42.6,60.9,> 100,> 100
COc1cccc(C(=O)c2[nH]c3ccccc3c2NC(=O)c2cc(OC)c(OC)c(OC)c2)c1,> 100,> 100,65.5,53.4,> 100,9.06
COc1ccc2c(NC(=O)c3cc(OC)c(OC)c(OC)c3)c(C(=O)c3ccc(C)cc3)[nH]c2c1,> 100,> 100,> 100,> 100,> 100,> 100
COc1cc(C(=O)Nc2c(C(=O)c3ccc4ccccc4c3)[nH]c3cc(C)ccc23)cc(OC)c1OC,> 100,> 100,39.8,> 100,> 100,53.3
COc1cc(C(=O)Nc2c(C(=O)c3cccs3)[nH]c3cc(C)ccc23)cc(OC)c1OC,> 100,> 100,> 100,> 100,> 100,> 100
COc1cc(C(=O)Nc2c(C(=O)c3ccccc3)[nH]c3ccccc23)cc(OC)c1OC,> 100,17.2,> 100,> 100,> 100,> 100
COc1cc(C(=O)Nc2c(C(=O)c3ccc(C)cc3)[nH]c3cc(C)ccc23)cc(OC)c1OC,69.5,33.4,69.8,40.2,75.1,43.7
COc1cc(C(=O)Nc2c(C(=O)c3ccccc3)[nH]c3cc(C)ccc23)cc(OC)c1OC,32.7,16.6,42.3,> 100,> 100,49.1
COc1cc(C(=O)Nc2c(C(=O)c3ccc(-c4ccccc4)cc3)[nH]c3ccccc23)cc(OC)c1OC,> 100,> 100,> 100,> 100,> 100,22.2
COc1cc(C(=O)Nc2c(C(=O)c3ccc(F)cc3)[nH]c3cc(Cl)ccc23)cc(OC)c1OC,61.1,46.6,35.5,76.2,> 100,> 100
COc1cccc(C(=O)c2[nH]c3cc(Cl)ccc3c2NC(=O)c2cc(OC)c(OC)c(OC)c2)c1,> 100,> 100,> 100,52.4,> 100,> 100
COc1ccc2c(NC(=O)c3cc(OC)c(OC)c(OC)c3)c(C(=O)c3ccccc3)[nH]c2c1,> 100,> 100,> 100,> 100,> 100,> 100
COc1cc(C(=O)Nc2c(C(=O)c3ccco3)[nH]c3cc(Cl)ccc23)cc(OC)c1OC,> 100,> 100,> 100,> 100,> 100,> 100
COc1cc(C(=O)Nc2c(C(=O)c3ccc(-c4ccccc4)cc3)[nH]c3cc(C)ccc23)cc(OC)c1OC,> 100,18.2,> 100,> 100,> 100,> 100
COc1cc(C(=O)Nc2c(C(=O)c3cccs3)[nH]c3cc(Cl)ccc23)cc(OC)c1OC,47.5,> 100,37.5,31.4,15.3,49.2

# — ChEMBL document CHEMBL4382246, “Synthesis, biological evaluation, and molecular docking investigation of 3-amidoindoles as potent tubulin polymerization inhibitors” (Eur J Med Chem, 2019)
